The results in this text go back to ChEMBL document CHEMBL5236609, “Optimization of 1,2,4-Triazole-3-thiones toward Broad-Spectrum Metallo-β-lactamase Inhibitors Showing Potent Synergistic Activity on VIM- and NDM-1-Producing Clinical Isolates” (J Med Chem, 2022).

Series [1] in a line: Inhibition of bacterial VIM-2 (unknown origin) expressed in Escherichia coli EXPRESS BL21(DE3) assessed as inhibition constant by measuring rate of substrate hydrolysis by UV-visible spectrophotometry. Further details: species or system Bacteria. In outline:
(§1)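 Reporter-substrate assay with purified MBL (1–70 nM final) in 50 mM HEPES pH 7.5 at 30 °C. […] Inhibitor 0.5–1000 μM final. Ki derived from the v0/vi vs [I] slope assuming competitive inhibition, or from a Dixon plot. Ki given when inhibition >70%, otherwise % inhibition at 100 μM. Triplicate.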

Series [2] in a line: Inhibition of bacterial VIM-4 (unknown origin) expressed in Escherichia coli EXPRESS BL21(DE3) assessed as inhibition constant by measuring rate of substrate hydrolysis by UV-visible spectrophotometry. More on the design: species or system Bacteria. In outline: as §1
The nature of series [3]: Inhibition of bacterial NDM-1 (unknown origin) expressed in Escherichia coli EXPRESS BL21(DE3) assessed as inhibition constant by measuring rate of substrate hydrolysis by UV-visible spectrophotometry. More on the design: species or system Bacteria. In short, it runs like this:
as §1

Series [4] in a line: n-Octanol/PBS partition coefficient, logD of the compound at pH 7.4 after 2 hrs by LC-MS/MS analysis. The format is physicochemical. In short, it runs like this:
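LogD from partitioning between 10 mM PBS pH 7.4 and n-octanol (1:1).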

Series [5] is described as follows: Stability in mouse plasma assessed as half life at 37 degC. The format is ADME, cell-free.
A short description of series [6]: Metabolic stability in CD-1 mouse microsomes assessed as half life at 37 degC by LC-MS/MS analysis. The format is ADME, Microsome. In outline: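 Mouse liver microsomes, mixed gender, at 37 °C for 40 min; propranolol control. Reports t1/2, intrinsic clearance and % intact compound remaining at 40 min.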
Series [7] has as its target T1, Endoplasmic reticulum aminopeptidase 1 (Mus musculus) (UniProt Q9EQH2).
T1 sequence (whole entry): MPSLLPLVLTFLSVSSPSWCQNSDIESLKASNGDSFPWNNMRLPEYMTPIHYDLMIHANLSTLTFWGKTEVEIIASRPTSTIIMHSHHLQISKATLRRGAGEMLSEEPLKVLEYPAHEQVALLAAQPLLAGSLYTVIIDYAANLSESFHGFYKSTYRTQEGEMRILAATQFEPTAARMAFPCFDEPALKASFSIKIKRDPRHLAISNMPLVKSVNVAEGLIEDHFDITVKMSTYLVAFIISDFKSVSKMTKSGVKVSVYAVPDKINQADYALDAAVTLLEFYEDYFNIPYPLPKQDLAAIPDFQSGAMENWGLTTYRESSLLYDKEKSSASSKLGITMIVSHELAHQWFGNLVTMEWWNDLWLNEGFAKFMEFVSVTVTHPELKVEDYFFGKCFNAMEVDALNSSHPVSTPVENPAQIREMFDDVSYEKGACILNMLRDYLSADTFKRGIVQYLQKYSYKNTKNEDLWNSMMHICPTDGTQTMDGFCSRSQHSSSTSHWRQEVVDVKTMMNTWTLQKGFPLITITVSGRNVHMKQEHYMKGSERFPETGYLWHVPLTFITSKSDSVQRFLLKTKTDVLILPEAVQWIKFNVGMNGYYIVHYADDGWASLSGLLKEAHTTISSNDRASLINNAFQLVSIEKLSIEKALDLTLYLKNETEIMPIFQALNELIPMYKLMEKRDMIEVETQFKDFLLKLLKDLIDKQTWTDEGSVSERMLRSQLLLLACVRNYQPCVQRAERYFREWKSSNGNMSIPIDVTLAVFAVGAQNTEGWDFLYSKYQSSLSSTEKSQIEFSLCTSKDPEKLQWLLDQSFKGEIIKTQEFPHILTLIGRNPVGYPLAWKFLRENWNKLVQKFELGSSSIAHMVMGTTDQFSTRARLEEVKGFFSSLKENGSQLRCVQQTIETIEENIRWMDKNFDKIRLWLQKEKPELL
Nature of the series: Inhibition of recombinant mouse ERAAP using fluorogenic substrate H-Leu-AMC at 100 uM relative to control. In outline:
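Mouse ERAAP, H-Leu-AMC substrate; undisclosed in-house control inhibitor. Percent inhibition at 100 μM, one experiment in duplicate.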

Series [8] has as its target T2, Protein deacetylase HDAC6 (Homo sapiens) (UniProt Q9UBN7).
T2 sequence (whole entry): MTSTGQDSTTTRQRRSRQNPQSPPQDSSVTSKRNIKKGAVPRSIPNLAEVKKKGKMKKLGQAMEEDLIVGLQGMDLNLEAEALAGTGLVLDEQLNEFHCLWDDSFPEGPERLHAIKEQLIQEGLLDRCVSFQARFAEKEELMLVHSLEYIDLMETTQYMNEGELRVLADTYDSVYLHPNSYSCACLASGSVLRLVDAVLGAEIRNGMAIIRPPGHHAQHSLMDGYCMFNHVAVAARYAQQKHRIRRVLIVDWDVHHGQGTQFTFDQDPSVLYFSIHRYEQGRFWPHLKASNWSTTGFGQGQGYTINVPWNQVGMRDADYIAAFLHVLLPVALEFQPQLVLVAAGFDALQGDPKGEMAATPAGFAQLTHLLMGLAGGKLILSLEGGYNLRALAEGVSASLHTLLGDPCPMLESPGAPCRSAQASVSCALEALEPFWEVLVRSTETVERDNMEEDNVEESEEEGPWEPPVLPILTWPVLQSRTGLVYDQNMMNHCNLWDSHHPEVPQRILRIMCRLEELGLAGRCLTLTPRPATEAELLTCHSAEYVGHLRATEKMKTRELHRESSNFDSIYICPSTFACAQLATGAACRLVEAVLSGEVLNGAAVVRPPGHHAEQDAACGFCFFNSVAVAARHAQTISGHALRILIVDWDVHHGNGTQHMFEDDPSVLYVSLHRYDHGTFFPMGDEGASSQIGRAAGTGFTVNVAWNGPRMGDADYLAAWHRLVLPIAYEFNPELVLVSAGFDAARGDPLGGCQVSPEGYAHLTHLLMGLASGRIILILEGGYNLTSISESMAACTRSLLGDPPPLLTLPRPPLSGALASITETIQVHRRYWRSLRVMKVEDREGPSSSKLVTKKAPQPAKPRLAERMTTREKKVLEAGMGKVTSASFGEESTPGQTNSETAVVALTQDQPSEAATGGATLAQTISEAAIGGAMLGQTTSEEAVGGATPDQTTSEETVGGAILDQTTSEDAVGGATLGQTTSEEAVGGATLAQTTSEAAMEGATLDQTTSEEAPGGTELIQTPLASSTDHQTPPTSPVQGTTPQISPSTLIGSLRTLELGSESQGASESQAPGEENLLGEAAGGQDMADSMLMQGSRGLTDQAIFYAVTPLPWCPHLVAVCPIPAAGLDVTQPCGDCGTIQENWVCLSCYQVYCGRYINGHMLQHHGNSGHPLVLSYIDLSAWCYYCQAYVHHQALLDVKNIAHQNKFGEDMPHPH
Briefly: Inhibition of recombinant human His-tagged HDAC6 expressed in baculovirus expression system using fluorogenic peptide substrate measured after 45 mins at 100 uM relative to control. In outline: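 Human HDAC6 fluorimetric kit with Fluor de Lys substrate; panobinostat as control inhibitor. Percent inhibition at 100 μM, one experiment in duplicate.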

The nature of series [9]: Inhibition of bacterial IMP-1 (unknown origin) expressed in Escherichia coli EXPRESS BL21(DE3) assessed as inhibition constant by measuring rate of substrate hydrolysis by UV-visible spectrophotometry. More on the design: species or system Bacteria. In outline: as §1

For `O=C(O)[C@H](CCCn1c(-c2ccccc2)n[nH]c1=S)N(Cc1ccccn1)Cc1ccccn1`, the Ki – broadly, a measure of affinity in units of concentration, obtained from inhibition or displacement – came to 960 nM in series [1], 760 nM in series [2] and 570 nM in [3]. Moreover, the logD (usually lipophilicity at a set pH, counting ionised and neutral species) at 2 h in series [4] turned out to be 0.243. Further, the half-life (commonly the time in which the quantity being followed falls by half) in series [5] was above 360 min; in [6], above 40 min. In addition, the inhibition (usually the change of the read-out against control, counted positive when it falls) is 13% in series [7] and below 100% in [8].
Take `Cc1[nH]cnc1CN(Cc1c[nH]cn1)[C@@H](CCCn1c(-c2ccccc2)n[nH]c1=S)C(=O)O`: the Ki was found to be 350 nM in series [1], 420 nM in series [2], 38 nM in series [3] and 4.5 µM in series [9]. This molecule also came in with a pH-dependent lipophilicity (logD) at 2 h in [4] of -1.93. Moreover, the half-life in series [5] was above 360 min; in series [6] it was above 40 min. The inhibition is 42% in series [7] and below 100% in [8].
On to `O=C(O)[C@H](CCn1c(-c2ccccc2)n[nH]c1=S)N(Cc1c[nH]cn1)Cc1c[nH]cn1`, for which the inhibitory constant (Ki) was determined as 210 nM in [1], 230 nM in series [2], 40 nM in series [3] and 6.2 µM in series [9]. In [4], the logD at 2 h is -2.2. Further, the half-life was above 360 min in series [5] and above 40 min in series [6]. The inhibition in series [7] was 51%; in series [8], below 100%.
As to `O=C(O)[C@H](CCCn1c(-c2ccc3ccccc3c2)n[nH]c1=S)N(Cc1c[nH]cn1)Cc1c[nH]cn1`, the Ki in series [1] was found to be 110 nM; in [2], 340 nM; in [3], 30 nM; in [9] it was 4.7 µM. This molecule yielded a logD at 2 h in series [4] of -0.823. The half-life was above 360 min in [5] and above 40 min in [6]. In addition, the inhibition in series [7] was 63%; in series [8] it was below 100%.
As to `O=C(O)[C@H](CCCn1c(-c2ccccc2)n[nH]c1=S)N(Cc1c[nH]cn1)Cc1c[nH]cn1`, the figures for the Ki in series [1], in series [2] and in series [3] were 410 nM, 200 nM and 30 nM, respectively. This molecule also yielded a logD at 2 h in series [4] of -2.12. Further, the half-life in [5] is above 360 min; in series [6], above 40 min. For the same molecule, the inhibition in series [7] is 51%; in series [8] it was below 100%.
